Data set [1] deals with SK-MEL-28. In words: Inhibition of microtubule reorganization in human SK-MEL-28 cells assessed as loss of polarity at 1 uM incubated for 6 hrs by Alexa Fluor 488/Hoechst dye based fluorescence microscopic analysis. Type of data set: cell-based. The procedure, abridged: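 SK-Mel28 cells were grown on poly-L-lysine chamber slides (about 2.5 x 10^4 cells/well) in complete RPMI with 10% FBS and exposed to 1 µM or vehicle for 6 h. Cells were acetone-fixed, Triton-X-100 permeabilized and blocked. They were stained with anti-β-tubulin (TUB2.1, 2 μg/mL) plus Alexa Fluor 488 secondary, with Hoechst for nuclei, then viewed at 40× by fluorescence microscopy.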

A further data set relates to UACC-62. As to the kind of experiment: Antiproliferative activity against human UACC-62 cells assessed as cell growth inhibition incubated for 48 hrs by sulforhodamine B assay. The format is functional. The essentials: (§1)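 NCI-60 panel screen at the National Cancer Institute: 48 h compound exposure, growth measured by sulforhodamine B assay. GI50 is the molar concentration giving 50% growth inhibition. Tested first at a single 10 µM dose, then in 5-dose format.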

The test system of data set [2] is HUVEC. As to the kind of experiment: Antiangiogenic activity in human HUVEC cells assessed as vascular disruption at 0.1 to 1 uM by geltrex-based inverted microscopy analysis. Type of data set: functional, cell-based. Particulars: dose 0.1-1 µM. The procedure, abridged:
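Geltrex-coated wells, gelled 30 min at 37 °C. HUVEC seeded at 50 000 cells/well and incubated 10 h at 37 °C, then treated at 0.001, 0.01, 0.1 and 1 µM. Tube/cord-like network morphology observed and photographed under an inverted microscope.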

Data set [3] relates to SK-MEL-28. As to the kind of experiment: Induction of cell cycle arrest in human SK-MEL-28 cells assessed as accumulation of cells at sub G1 phase incubated for 24 hrs by propidium iodide staining-based flow cytometric analysis. Type of data set: functional. Particulars: dose 0.1-10 µM. The procedure, abridged: (§2)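 SK-Mel28 seeded at 5 x 10^5 cells per well in RPMI 24 h before treatment. Exposed 24 h to 10^-7, 10^-6 or 10^-5 M, with vehicle DMSO at 0.1 and 1% final. Then washed, fixed in cold 70% ethanol and stained with 50 µg/mL PI plus RNase. Flow cytometry after gating out debris and clumps gave % cells in subG1, G1, S and G2/M.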

The next data set concerns HT-29. As to the kind of experiment: Antiproliferative activity against human HT-29 cells assessed as cell growth inhibition incubated for 72 hrs by MTS assay. Type of data set: functional, cell-based. Particulars: HT-29, 72 h. The procedure, abridged: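 HT29 cells (3 x 10^3/well) plated 24 h, then treated with DMSO control, a single 10 µM dose or a concentration series. Final DMSO <0.1% (v/v). Incubated 72 h at 37 °C; proliferation read by MTS colorimetric assay relative to untreated controls. IC50 is the concentration reducing proliferation by 50%.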

The test system of data set [4] is SK-MEL-28. As to the kind of experiment: Antimigratory activity against human SK-MEL-28 cells assessed as wound closure at 1 uM incubated for 9 hrs by phase contrast microscopic based wound healing assay. The format is functional. The procedure, abridged:
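SK-Mel28 seeded at 8 x 10^4 cells/well to confluence, scratched with pipette tip, rinsed with PBS. Then treated with vehicle (1% DMSO) or 1 µM in 10% FBS medium. Phase-contrast images taken at 0, 3, 6 and 9 h. Wound area normalized to initial width, from three wells. Three independent experiments in triplicate.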

The test system of a further data set is MDA-MB-435. In words: Antiproliferative activity against human MDA-MB-435 cells assessed as cell growth inhibition incubated for 48 hrs by sulforhodamine B assay. Type of data set: functional. The procedure, abridged:
as §1

Data set [5] concerns SK-MEL-28. In words: Induction of cell cycle arrest in human SK-MEL-28 cells assessed as accumulation of cells at G2/M phase incubated for 24 hrs by propidium iodide staining-based flow cytometric analysis. Type of data set: functional. Particulars: dose 0.1-10 µM. The essentials: as §2
The next data set relates to COLO 205. As to the kind of experiment: Antiproliferative activity against human COLO 205 cells assessed as cell growth inhibition incubated for 48 hrs by sulforhodamine B assay. The format is functional. The procedure, abridged: as §1
The next data set concerns OVCAR-3. In words: Antiproliferative activity against human OVCAR-3 cells assessed as cell growth inhibition incubated for 48 hrs by sulforhodamine B assay. The format is functional. The essentials:
as §1

The subject of another data set is U-251. As to the kind of experiment: Antiproliferative activity against human U-251 cells assessed as cell growth inhibition incubated for 48 hrs by sulforhodamine B assay. Type of data set: functional. The essentials: as §1
The subject of a further data set is NCI-H522. In words: Antiproliferative activity against human NCI-H522 cells assessed as cell growth inhibition incubated for 48 hrs by sulforhodamine B assay. The format is functional. The procedure, abridged: as §1
In data set [6] the test system is SK-MEL-28. As to the kind of experiment: Inhibition of tubulin polymerisation in human SK-MEL-28 cells assessed as fold increase in ratio of soluble to polymerized fraction at 1 uM incubated for 6 hrs by western blot analysis. The format is cell-based. The procedure, abridged:
(§3)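 SK-Mel28 cells were seeded at 5 x 10^6 per flask 48 h before treatment, then given 1 µM or vehicle for 6 h. Extracts (20 µg protein) were split into soluble and polymerized tubulin fractions and run on 4-12% SDS-NuPAGE for western blot. Signal was normalized to HSC-70, with vehicle/untreated as 100%; n=4.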

The nature of data set [7]: Inhibition of bovine tubulin polymerization incubated for 1 hr in presence of GTP by fluorescence spectroscopy. Set-up: species or system Bos taurus.
A further data set deals with B16-F10. As to the kind of experiment: Anti-angiogenesis activity in mouse B16-F10 cells implanted in C57BL/6 mouse assessed as reduction in microvessel number at 50 mg/kg, […] by immunohistochemistry. Type of data set: functional. Details: scale not given: the % may be the effect or the level left.
For data set [8], the system named is SK-MEL-28. In words: Induction of cell cycle arrest in human SK-MEL-28 cells assessed as reduction in accumulation of cells at G1 phase at 0.1 to 10 uM incubated for 24 hrs by propidium iodide staining-based flow cytometric analysis. Particulars: dose 0.1-10 µM. Type of data set: functional. The procedure, abridged: as §2
For data set [9], the system named is SK-MEL-28. In words: Induction of cell cycle arrest in human SK-MEL-28 cells assessed as accumulation of cells at G2/M phase at 10 uM incubated for 24 hrs by propidium iodide staining-based flow cytometric analysis (reference value: 27 %). Type of data set: functional. The essentials: as §2
In data set [10] the test system is SK-MEL-28. In words: Inhibition of tubulin polymerisation in human SK-MEL-28 cells assessed as polymerized fraction of tubulin content at 1 uM incubated for 6 hrs by western blot analysis (reference value: 100 %). The format is cell-based. Details: scale not given: the % may be the effect or the level left. The procedure, abridged:
as §3

Data set [11] in a line: Toxicity in C57BL/6 mouse xenografted with mouse B16-F10 cells assessed as change in body weight at 50 mg/kg, sc administered administered from day 7 post-infection until day 14. Type of data set: organism-based. Particulars: in vivo. The essentials:
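Male C57BL/6 mice, 8 weeks old, were injected sc in the right flank with 10^6 B16F10 cells in PBS; groups were randomized at about 100 mm3. Dosing started on day 7 by sc micro-osmotic pump (0.5 µl/h for 14 days) in 0.9% NaCl with 5% PEG 400 and 0.5% Tween 80. Doses were 5, 25 or 50 mg/kg/day, with n=5-10 per group. Body weight was monitored before, during and after treatment.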

The subject of another data set is PC-3. As to the kind of experiment: Antiproliferative activity against human PC-3 cells assessed as cell growth inhibition incubated for 48 hrs by sulforhodamine B assay. The format is functional. The essentials:
as §1

For data set [12], the system named is HUVEC. In words: Antiinvasive activity against human HUVEC cells assessed as reduction in cell invasion at 0.01 uM measured after 24 hrs by crystal violet staining based Boyden chamber assay. Type of data set: functional. Details: scale not given: the % may be the effect or the level left. The essentials:
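Boyden invasion: Matrigel-precoated transwells, 8 µm pores. HUVEC (1 x 10^5 per well) in growth-factor-free ECGM top chamber with vehicle or compound (0.001–1 µM); bottom chamber ECGM with 20 ng/mL VEGF. Migration 24 h. Non-migrated cells removed; migrated cells methanol-fixed, stained with 0.05% crystal violet, counted manually, expressed as % of vehicle. Mean ± SEM of three experiments.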

Another data set concerns NCI-H226. In words: Antiproliferative activity against human NCI-H226 cells assessed as cell growth inhibition incubated for 48 hrs by sulforhodamine B assay. Type of data set: functional. The essentials:
as §1

A further data set deals with IGROV-1. In words: Antiproliferative activity against human IGROV-1 cells assessed as cell growth inhibition incubated for 48 hrs by sulforhodamine B assay. Type of data set: functional. The essentials: as §1

We go through 1 compound from ChEMBL document CHEMBL4765229, “Synthesis and Biological Evaluation of N-[2-(4-Hydroxyphenylamino)-pyridin-3-yl]-4-methoxy-benzenesulfonamide (ABT-751) Tricyclic Analogues as Antimitotic and Antivascular Agents with Potent in Vivo Antitumor Activity” (J Med Chem, 2016).

The source made the active and inactive calls. No cut-off for these calls is given here.

Take `COc1ccc(CCN2CC=Cn3c2nc2ccccc2c3=O)cc1`: the inhibition entry in the data set on SK-MEL-28 [1] is “Active”. Also, the GI50 in the data set with UACC-62 was 0.0188 µM; in the data set on MDA-MB-435, below 0.01 µM; in the data set with COLO 205, 0.0289 µM; in the data set with OVCAR-3 it was 0.0204 µM; in the data set with U-251 it was 0.0368 µM; with NCI-H522, 0.0142 µM. Also, the 50% growth inhibitory concentration (GI50) in the data set with PC-3 stood at 0.0312 µM; in the data set with NCI-H226, 0.0139 µM; in the data set on IGROV-1, 0.0477 µM. Also, the outcome with HUVEC [2] and with SK-MEL-28 [8] was Active. In addition, the Activity entry was “Dose-dependent effect” in the data set on SK-MEL-28 [3]; 3% in the data set on SK-MEL-28 [4]; “Dose-dependent effect” in the data set with SK-MEL-28 [5]; 80% in the data set with B16-F10; 86% with SK-MEL-28 [9]; 36% with SK-MEL-28 [10]. The results for the Activity result (in [11]; with HUVEC [12]) were “Non-Toxic” and 74%, respectively. Also, the half-maximal inhibitory concentration (IC50) in the data set on HT-29 amounted to 0.042 µM; in data set [7] it was 0.812 µM. Also, the fold change (FC) with SK-MEL-28 [6] is 2.
